# Source: PubChem
# MC4R antag cAMP: antagonists of human melanocortin 4 receptor (MC4R). MC4R-expressing cells, MTII-stimulated cAMP, LANCE TR-FRET. inhibition, % at 6.5 µM. actives 0.48% (n = 360,000);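 active means inhibition above its plate's cutoff, the mean of tested wells on that plate plus 3 SD, cut at about 29% in these data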
#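 system = U2OS cells with stable human MC4R expression | also added = Melanotan II challenge after compound preincubation | dosing = one concentration, 6.5 µM nominal | incubation = compound 30 min, challenge 1 h, detection 1 h | measured by = TR-FRET with Eu-cAMP and labeled anti-cAMP, 671 nm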
# Beta cell apopt: beta cell apoptosis inhibition; actives 0.8% (n = 300,000); INS-1E cytokine-induced death, ATP luminescence, 48 h; percent of positive-control rescue, neutral wells zero; protection from apoptosis, % (test concentration not listed); AID 435005;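 active means Every replicate reaches about 75%, or at least half do and their mean reaches it too, limit read from the data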;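 further: higher means more ATP so stronger rescue from cytokine killing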
# ANO1 block: inhibitors of mouse TMEM16A calcium-activated chloride channel. Q8BHY3. HEK293 TMEM16A/YFP iodide influx fluorescence, ionomycin. normalized B-score (activity score, 25-100; higher = stronger inhibition) at 10 µM. actives 1.2% (n = 310,000). AID 588511;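 active means ratio plate-corrected score three or more library SD toward inhibition, starting fluorescence score within five deviations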;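 further: score derived from kinetic fluorescence span divided by baseline fluorescence per well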
# Target sequence (Q8BHY3 whole entry, looked up): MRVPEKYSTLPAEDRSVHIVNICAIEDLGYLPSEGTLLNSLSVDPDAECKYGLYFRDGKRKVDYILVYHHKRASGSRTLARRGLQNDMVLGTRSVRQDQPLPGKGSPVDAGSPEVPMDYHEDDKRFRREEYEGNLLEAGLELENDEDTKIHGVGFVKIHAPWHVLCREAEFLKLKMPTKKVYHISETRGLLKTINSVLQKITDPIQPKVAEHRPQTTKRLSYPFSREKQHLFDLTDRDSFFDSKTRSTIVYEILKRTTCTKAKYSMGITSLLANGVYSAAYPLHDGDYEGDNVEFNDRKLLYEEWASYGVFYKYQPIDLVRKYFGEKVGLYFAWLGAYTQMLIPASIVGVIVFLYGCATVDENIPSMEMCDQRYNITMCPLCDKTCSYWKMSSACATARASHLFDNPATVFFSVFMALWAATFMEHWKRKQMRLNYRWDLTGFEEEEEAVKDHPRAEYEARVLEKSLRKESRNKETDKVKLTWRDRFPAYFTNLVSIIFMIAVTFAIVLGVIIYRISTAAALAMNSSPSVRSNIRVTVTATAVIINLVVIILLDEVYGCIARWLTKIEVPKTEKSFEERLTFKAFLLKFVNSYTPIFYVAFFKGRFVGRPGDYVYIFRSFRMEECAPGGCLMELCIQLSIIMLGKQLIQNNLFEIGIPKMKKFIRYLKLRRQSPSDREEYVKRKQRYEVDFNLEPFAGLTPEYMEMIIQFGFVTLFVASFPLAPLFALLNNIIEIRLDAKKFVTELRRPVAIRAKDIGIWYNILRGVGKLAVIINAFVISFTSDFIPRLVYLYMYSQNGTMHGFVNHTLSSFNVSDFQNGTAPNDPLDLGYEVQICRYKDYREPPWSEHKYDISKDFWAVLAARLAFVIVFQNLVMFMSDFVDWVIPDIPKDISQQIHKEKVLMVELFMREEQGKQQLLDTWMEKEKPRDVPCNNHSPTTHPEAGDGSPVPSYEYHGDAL
# TMEM16A act: mouse TMEM16A channel activation, primary screen; Q8BHY3; HEK293 TMEM16A/YFP-H148Q/I152L, iodide quench fluorescence; active compounds read low; B-score at 10 µM; actives 0.3% (n = 340,000);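 active means fluorescence-ratio B-score plate-corrected deviation score at least 3 library SD below zero, with starting fluorescence score within 5 deviations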;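 further: channel opened by trigger with iodide after compound preincubation; score built on the fluorescence ratio of max minus min over baseline; more negative score means more quench and so TMEM16A activation or potentiation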
# CSC inhib: cancer stem cell inhibition. inhibition, % at 7.5 µM. AID 2717. actives 1.1% (n = 300,000). cancer stem cell-like cells viability, luminescence; in the data active means inhibition above about 75%; tested in HMLE shEcad cells
# MC4R ag barr: human MC4R agonism via beta-arrestin. actives 0.98% (n = 360,000). AID 540308. U2OS MC4R beta-arrestin complementation, luminescence; percent of melanotan II response, DMSO zero. P32245. activation, % at 8.9 µM;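 active means activation above a per-plate cutoff, the mean activation of sample wells on that plate plus 3 SD, cut at about 8% in these data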
# A number is an active result; . = inactive; / = no result shown. Rows were chosen to be rich in hits. Some 3.8% of all compounds tested hit in one or more screens of this group.
SMILES,MC4R antag cAMP,Beta cell apopt,ANO1 block,TMEM16A act,CSC inhib,MC4R ag barr
Cc1c(C(=O)N(Cc2ccccc2)C(C)C)cnn1-c1ccccc1,.,.,.,.,.,.
CC(=O)[C@]1(O)Cc2c(O)c3c(c(O)c2[C@@H](O[C@H]2C[C@H](N)[C@H](O)[C@H](C)O2)C1)C(=O)c1ccccc1C3=O,/,.,.,/,85.7,/
CC(C)(Sc1ccc(CCN(CCCCC2CCCCC2)C(=O)NC2CCCCC2)cc1)C(=O)O,.,.,100,.,98.7,.
O=C(O/N=C\c1ccc(N2CCCCC2)c([N+](=O)[O-])c1)c1cccc(Cl)c1,.,.,.,.,.,.
c1ccc(CSc2nnnn2-c2ccc3c(c2)OCCO3)nc1,.,.,.,.,.,.
Cn1c(-c2ccc(F)c(F)c2)cc2onc(-c3ccccc3)c2c1=O,.,.,.,.,.,.
COc1cccc(OC2(C)CCN(Cc3cccn3-c3nccs3)C2)c1 (stereo unspecified),.,/,/,/,/,.
CCOC(=O)CNC(=O)C1(/C=C/c2ccccc2)CC(=O)N1c1ccc(C)cc1 (stereo unspecified),.,.,.,.,.,.
COc1ccc(NS(=O)(=O)c2cccc(C(=O)O)c2)cc1S(=O)(=O)N1CCCCC1,.,.,/,.,.,.
Cc1nc(Nc2ccc(S(=O)(=O)N3CCCCC3C)cc2)c2nnn(Cc3ccccc3)c2n1 (stereo unspecified),.,75.5,.,.,.,.
CCN1CCC(O)(C(C(=O)O)c2ccccc2)CC1 (stereo unspecified),.,/,/,.,/,.
CCOC(=O)Cn1ccc(NC(=O)c2ccc3c(c2)OCO3)n1,.,/,.,.,.,.
CCC(=O)c1ccc(N2CCN(C(=O)c3ccc(Br)cc3)CC2)c(F)c1,.,.,.,.,.,.
O=C(N/N=C/c1ccc(O)cc1)c1cc(-c2ccc3c(c2)OCO3)n[nH]1,.,.,.,.,127,.
Cc1ccc(NC(=O)Cc2ccccc2Cl)cc1S(=O)(=O)N(C)C,.,.,.,.,.,.
NS(=O)(=O)c1ccc(NC(=O)COC(=O)Cc2c[nH]c3ccccc23)cc1,.,.,/,.,.,.
S=c1[nH]nc(C2CCCCC2)n1/N=C/C(Cl)=C\c1ccccc1,.,.,.,.,109,.
Cn1c(=O)c(C(=O)c2ccc(S(C)(=O)=O)c(Cl)c2Cl)c(O)c2ccccc21,.,.,.,.,.,.
COc1ccc(NC(=O)CSC(C)c2nc3ccccc3c(=O)[nH]2)cc1 (stereo unspecified),.,.,.,.,.,.
O=C(NCC(=O)N1CCCCCCC1)c1ccc(Cl)c(Cl)c1,.,/,/,/,/,.
Cc1cc(-c2ccc([N+](=O)[O-])cc2)cc(C)n1,.,/,/,.,/,.
C[C@@H]1C[C@H]2[C@@H]3CCC4=CC(=O)C=C[C@]4(C)[C@@]3(Cl)[C@@H](O)C[C@]2(C)[C@@]1(OC(=O)c1ccco1)C(=O)CCl,.,.,.,.,.,.
O=Nc1c(O)n(Cc2ccc(Cl)cc2Cl)c2ccccc12,.,.,.,.,113,.
O=C(Nc1ccccc1)c1nc[nH]c1C(=O)Nc1ccccc1F,.,/,/,/,/,.
Cc1ccc(NC(=O)CSc2nc3c(c(=O)[nH]2)CN(Cc2ccc(F)cc2)CC3)cc1C,.,.,.,-12,.,.
SMILES,MC4R antag cAMP,Beta cell apopt,ANO1 block,TMEM16A act,CSC inhib,MC4R ag barr
O=C(O)C(CCc1ccccc1)(Cc1ccccc1)C(=O)O,.,/,/,.,/,.
Cc1cccc(/C=C(\C(=O)O)c2ccc(S(=O)(=O)N3CCCC3)s2)c1,.,.,/,.,.,.
CC(=O)NCCNC(=O)c1ccc(Cn2c(=O)[nH]c3ccsc3c2=O)cc1,.,.,.,.,.,.
CCOC(=O)/C(=N\Nc1ccc(OC)cc1)c1csc(Nc2ccccc2)n1,.,.,.,.,104,.
Clc1ccc(CSc2nnnn2-c2ccc3c(c2)OCO3)c(Cl)c1,.,.,.,.,82.3,.
S=c1nc[nH]c2c1ncn2C1CCCO1 (stereo unspecified),.,.,.,.,122,.
N#C/C(=C\C=C\c1ccccc1[N+](=O)[O-])C(=O)NC1CCCCC1,.,.,.,.,82,.
O=S1(=O)Nc2c(ccc3cccnc23)-c2ccccc21,.,.,.,.,96,.
O=C(NC(=S)Nc1ccccc1N1CCCC1)c1ccc(F)cc1,.,.,.,.,.,.
Fc1ccc(N=c2ssnc2Cl)c(F)c1,29,.,.,.,.,.
CC1CN(S(=O)(=O)c2cccc(C(=O)N(Cc3nnc(-c4ccccc4Cl)o3)C3CC3)c2)CC(C)O1 (stereo unspecified),.,.,.,.,.,.
CC1CCN(C(=O)C2CCN(CC(C)c3ccccc3)CC2)CC1 (stereo unspecified),.,.,25,.,.,.
COc1cccc(CN(C)C(=O)c2ccc(OCC(=O)Nc3cccc(C(F)(F)F)c3)c(OC)c2)c1,.,.,100,.,.,.
COc1ccc2c(c1)CCc1c(C(=O)N(C)c3ccccc3)noc1-2,.,.,.,.,.,.
CC(=NCc1ccco1)c1c(C)[nH]n(-c2nc3ccccc3s2)c1=O,.,.,.,.,.,.
CCCCC(=O)NC(c1ccccc1OC)c1ccc2cccnc2c1O (stereo unspecified),.,96.3,.,.,137.7,.
COc1ccc(Oc2nc(-c3ccncc3)nc3ccccc23)cc1,.,.,.,.,.,.
Cc1ccn2c(Nc3ccccc3)c(-c3ccccn3)nc2c1,.,96.3,.,.,80.9,.
Cc1ccc2nc(N(CCCN(C)C)C(=O)c3ccc(S(=O)(=O)N4CCc5ccccc5C4)cc3)sc2c1,.,114,.,-5.3,.,8.7
CN1CCN(C(=O)NC2CCCCC2)CC1,.,.,.,.,.,.
c1ccc(C[C@H]2CN=C(Nc3ccccc3)N2CCC2CCCC2)cc1,.,.,.,.,.,.
CC(C)C[C@H](NC(=O)c1nc[nH]c1C(=O)N1CCC(C)CC1)C(=O)OC(C)(C)C,.,.,.,.,.,.
NC(=O)c1cc(S(=O)(=O)N2CCN(c3ccc([N+](=O)[O-])cc3)CC2)cs1,.,.,.,.,.,.
COc1cccc(/C=N/NC(=O)c2ccoc2C)c1O,.,86,.,.,.,.
O=C(Cc1ccc(N2CCNC2=O)cc1)N1CCCC(Nc2ccc(F)c(F)c2)C1 (stereo unspecified),.,.,.,.,83,.
CCN(CC)CCNC(=O)c1ccc(NC(=O)c2cn(-c3ccccc3)nc2-c2cccs2)cc1,.,79,25,.,.,.
